The source of these data is ChEMBL document CHEMBL1221348, “1,2,3-triazole analogs of combretastatin A-4 as potential microtubule-binding agents” (Bioorg Med Chem, 2010).

The subject of one test is K562. In words: Cytotoxicity against human K562 cells after 5 days by MTT assay. The test is classed as functional, cell-based. The conditions noted are these: K562, 120 h. The method, boiled down: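 K562 human chronic myelogenous leukemia cells were grown in antibiotic-free RPMI with 10% v/v FCS and plated at 40,000 cells/mL. Drug was dissolved in DMSO and serially diluted in medium, with a drug-free control. Plates were incubated 5 days at 37 °C in 5% CO2. MTT was added for 3 h and the formazan dissolved in DMSO. OD was read at 540 and 690 nm to derive the growth-inhibitory dose.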

Another test deals with Tubulin (Sus scrofa, UniProt P02554+P02550). In words: Inhibition of pig tubulin polymerization. The test is classed as protein assay. The method, boiled down:
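Porcine brain tubulin (11 mg/mL stock) was used in Mes buffer (0.1 M Mes, 1 mM EGTA, 0.5 mM MgCl2, pH 6.6) with GTP (5 mM stock) and drug in DMSO. The plate was prechilled 30 min at 4 °C. Absorbance at 350 nm was recorded at ambient temperature for 60 min against buffer+drug blanks. IC50 was taken graphically as percent of untreated control assembly.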

For `COc1ccc(Cn2nncc2-c2cc(OC)c(OC)c(OC)c2)cc1`, the IC50 in the test on K562 amounted to 8.66 µM.
On the same count and under the same terms, under `COc1ccc(Cn2nncc2-c2cc(OC)c(OC)c(OC)c2)cc1Br` stands more than 10 µM; under `COc1ccc(Cn2nncc2-c2cc(OC)c(OC)c(OC)c2)cc1O`, 1.83 µM; under `COc1ccc(Cn2nncc2-c2cc(OC)c(OC)c(OC)c2)cc1[N+](=O)[O-]`, more than 10 µM.
Turning to `COc1ccc(Cn2nncc2-c2cc(OC)c(OC)c(OC)c2)cc1N`, the concentration for half-maximal inhibition (IC50) against Tubulin was more than 20 µM; in the test on K562 it was 0.73 µM.
On to `COc1ccc(-c2cnnn2Cc2cc(OC)c(OC)c(OC)c2)cc1`, for which the half-maximal inhibitory concentration (IC50) with K562 was found to be 5.56 µM.
The same measure, in the same setting: under `COc1ccc(-c2cnnn2Cc2cc(OC)c(OC)c(OC)c2)cc1Br` stands more than 10 µM; under `COc1ccc(-c2cnnn2Cc2cc(OC)c(OC)c(OC)c2)cc1O`, 0.53 µM.
Same read-out and setting: under `COc1ccc(-c2cnnn2Cc2cc(OC)c(OC)c(OC)c2)cc1[N+](=O)[O-]` stands more than 10 µM.
In the case of `COc1ccc(-c2cnnn2Cc2cc(OC)c(OC)c(OC)c2)cc1N`, the IC50 against Tubulin is more than 20 µM; in the test on K562, 0.38 µM.
`COc1ccc(-n2cc(-c3cc(OC)c(OC)c(OC)c3)nn2)cc1Br` displayed an IC50 with K562 of more than 10 µM.
The same measure, in the same setting: under `COc1ccc(-n2cc(-c3cc(OC)c(OC)c(OC)c3)nn2)cc1[N+](=O)[O-]` stands more than 10 µM; under `COc1ccc(-n2cc(-c3cc(OC)c(OC)c(OC)c3)nn2)cc1N`, more than 10 µM; under `COc1ccc(-c2cn(-c3cc(OC)c(OC)c(OC)c3)nn2)cc1Br`, more than 10 µM.
Still for that read-out and setting: under `COc1ccc(Cn2cc(-c3cc(OC)c(OC)c(OC)c3)nn2)cc1` stands more than 10 µM; under `COc1ccc(Cn2cc(-c3cc(OC)c(OC)c(OC)c3)nn2)cc1Br`, more than 10 µM.
For the molecule `COc1ccc(Cn2cc(-c3cc(OC)c(OC)c(OC)c3)nn2)cc1O`, the IC50 with K562 was more than 10 µM.
`COc1ccc(Cn2cc(-c3cc(OC)c(OC)c(OC)c3)nn2)cc1[N+](=O)[O-]` displayed an IC50 in the test on K562 of more than 10 µM.
Still for that read-out and setting: under `COc1ccc(Cn2cc(-c3cc(OC)c(OC)c(OC)c3)nn2)cc1N` stands more than 10 µM; under `COc1ccc(-c2cn(Cc3cc(OC)c(OC)c(OC)c3)nn2)cc1`, more than 10 µM.
The molecule `COc1ccc(-c2cn(Cc3cc(OC)c(OC)c(OC)c3)nn2)cc1Br` showed an IC50 with K562 of more than 10 µM.
For `COc1ccc(-c2cn(Cc3cc(OC)c(OC)c(OC)c3)nn2)cc1O`, the half-inhibitory concentration (IC50) with K562 was more than 10 µM.
For the molecule `COc1ccc(-c2cn(Cc3cc(OC)c(OC)c(OC)c3)nn2)cc1[N+](=O)[O-]`, the IC50 with K562 is more than 10 µM.
`COc1ccc(-c2cn(Cc3cc(OC)c(OC)c(OC)c3)nn2)cc1N` returned a concentration for half-maximal inhibition (IC50) with K562 of more than 10 µM.
The same measure, in the same setting: under `COc1ccc(-c2cn(-c3cc(OC)c(OC)c(OC)c3)nn2)cc1` stands more than 10 µM.
On the same count and under the same terms, under `COc1ccc(-n2cc(-c3cc(OC)c(OC)c(OC)c3)nn2)cc1` stands more than 10 µM.
With `COc1ccc(-n2cc(-c3cc(OC)c(OC)c(OC)c3)nn2)cc1O`, the IC50 against Tubulin was more than 20 µM; with K562, 3.2 µM.
Molecule `COc1ccc(-c2cn(-c3cc(OC)c(OC)c(OC)c3)nn2)cc1O` registered an IC50 in the test with K562 of more than 10 µM.
The same measure, in the same setting: under `COc1ccc(-c2cn(-c3cc(OC)c(OC)c(OC)c3)nn2)cc1[N+](=O)[O-]` stands more than 10 µM.
`COc1ccc(-c2cn(-c3cc(OC)c(OC)c(OC)c3)nn2)cc1N` gave a 50% inhibitory concentration (IC50) on Tubulin of more than 20 µM.
